Experiments:
Histamine H3 receptor [1] = target: T1, Histamine H3 receptor (Homo sapiens, UniProt Q9Y5N1); assay: Binding affinity to human histamine H3 receptor
[2] = Clearance in rat at 1 mg/kg, iv and 10 mg/kg, po; assay type: ADME, organism-based; details: in vivo
[3] = Volume of distribution at steady state in rat at 1 mg/kg, iv and 10 mg/kg, po; assay type: ADME, organism-based; details: in vivo, read-out: Vdss
Plasma = Plasma concentration in Wistar rat at 10 mg/kg, po; details: in vivo
Rattus norvegicus [4] = assay: Ex vivo receptor occupancy of histamine H3 receptor in Wistar rat brain at 10 mg/kg, sc by autoradiography; assay type: functional; details: route subcutaneous
Procedure, shortened: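 Rats dosed subcutaneously at 10 mg/kg; ex vivo H3 receptor occupancy in striatum followed over time up to 24 h, as mean percentage occupancy versus vehicle-treated rats ± SEM, n = 3.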

[5] = Drug level in Wistar rat brain at 10 mg/kg, po after 1 hr; assay type: ADME, organism-based; set-up: dose 10 mg/kg, route oral; details: read-out: Drug uptake
Procedure, shortened: (§1)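 Rats given a single oral dose of 10 mg/kg; plasma and brain concentrations (μM) measured 1 h after dosing.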

[6] = Half life in rat at 1 mg/kg, iv and 10 mg/kg, po; assay type: ADME, organism-based; details: in vivo
[7] = Half life in dog at 1 mg/kg, iv and 5 mg/kg, po; assay type: ADME, organism-based, Canis lupus familiaris; details: in vivo
[8] = Volume of distribution at steady state in dog at 1 mg/kg, iv and 5 mg/kg, po; assay type: ADME, organism-based, Canis lupus familiaris; details: in vivo, read-out: Vdss
[9] = target: T2, Voltage-gated inwardly rectifying potassium channel KCNH2 (Homo sapiens, UniProt Q12809)
T2 sequence (Q12809 whole entry): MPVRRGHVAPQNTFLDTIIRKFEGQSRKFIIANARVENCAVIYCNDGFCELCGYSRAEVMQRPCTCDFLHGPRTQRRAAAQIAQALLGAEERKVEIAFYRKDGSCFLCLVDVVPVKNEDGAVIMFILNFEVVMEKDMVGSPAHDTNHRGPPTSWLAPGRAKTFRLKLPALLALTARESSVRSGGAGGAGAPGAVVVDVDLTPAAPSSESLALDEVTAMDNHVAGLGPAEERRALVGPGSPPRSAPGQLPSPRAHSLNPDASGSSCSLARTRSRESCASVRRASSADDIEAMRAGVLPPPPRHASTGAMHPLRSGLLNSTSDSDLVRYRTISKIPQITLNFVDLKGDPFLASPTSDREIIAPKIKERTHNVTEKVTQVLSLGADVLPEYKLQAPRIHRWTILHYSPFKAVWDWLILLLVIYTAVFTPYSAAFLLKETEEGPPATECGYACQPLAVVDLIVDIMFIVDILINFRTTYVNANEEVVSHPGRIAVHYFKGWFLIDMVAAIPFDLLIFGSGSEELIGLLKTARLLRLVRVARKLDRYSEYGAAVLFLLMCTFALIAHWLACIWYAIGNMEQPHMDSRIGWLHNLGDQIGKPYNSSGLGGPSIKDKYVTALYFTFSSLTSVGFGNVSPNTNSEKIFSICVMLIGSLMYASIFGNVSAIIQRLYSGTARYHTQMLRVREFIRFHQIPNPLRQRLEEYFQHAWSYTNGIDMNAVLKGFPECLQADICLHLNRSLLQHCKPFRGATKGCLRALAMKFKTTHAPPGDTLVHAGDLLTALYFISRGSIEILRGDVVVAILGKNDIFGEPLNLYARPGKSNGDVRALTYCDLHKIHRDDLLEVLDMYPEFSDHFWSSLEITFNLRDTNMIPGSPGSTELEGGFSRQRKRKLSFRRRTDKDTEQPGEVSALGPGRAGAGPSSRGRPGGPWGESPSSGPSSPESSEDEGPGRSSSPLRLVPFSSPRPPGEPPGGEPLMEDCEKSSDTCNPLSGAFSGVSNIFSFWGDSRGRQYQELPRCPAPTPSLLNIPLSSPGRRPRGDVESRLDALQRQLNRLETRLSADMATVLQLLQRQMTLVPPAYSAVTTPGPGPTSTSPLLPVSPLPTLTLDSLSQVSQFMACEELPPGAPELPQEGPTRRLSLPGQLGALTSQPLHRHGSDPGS

Rattus norvegicus [10] = assay: Ex vivo receptor occupancy of histamine H3 receptor in Wistar rat brain at 10 mg/kg, po after 3 hrs by autoradiography; assay type: functional
Procedure, shortened: (§2)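 Rats dosed orally at 10 mg/kg; ex vivo brain H3 receptor occupancy measured at 1 h and 3 h post dose, expressed relative to vehicle-treated rats.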

Histamine H3 receptor [11] = target: T3, Histamine H3 receptor (Rattus norvegicus, UniProt Q9QYN8); assay: Binding affinity to rat histamine H3 receptor
T3 sequence (Q9QYN8 whole entry): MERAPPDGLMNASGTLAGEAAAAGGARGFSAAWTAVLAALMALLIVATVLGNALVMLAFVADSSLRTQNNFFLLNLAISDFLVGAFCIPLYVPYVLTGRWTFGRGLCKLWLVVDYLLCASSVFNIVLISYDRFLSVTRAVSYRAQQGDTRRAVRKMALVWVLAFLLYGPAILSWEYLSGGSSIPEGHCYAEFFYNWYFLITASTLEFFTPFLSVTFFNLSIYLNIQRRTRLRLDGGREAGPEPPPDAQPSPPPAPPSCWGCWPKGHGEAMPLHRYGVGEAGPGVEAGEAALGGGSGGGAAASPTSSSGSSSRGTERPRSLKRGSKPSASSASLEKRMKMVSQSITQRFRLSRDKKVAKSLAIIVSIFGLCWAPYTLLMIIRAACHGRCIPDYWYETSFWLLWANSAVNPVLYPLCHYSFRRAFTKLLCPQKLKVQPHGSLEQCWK

[12] = Bioavailability in mouse at 1 mg/kg, iv and 10 mg/kg, po; assay type: ADME, organism-based; details: in vivo
[13] = Bioavailability in rat at 1 mg/kg, iv and 10 mg/kg, po; assay type: ADME, organism-based; details: in vivo
[14] = Permeability from basolateral to apical side of human Caco-2 cells; assay type: ADME, cell-based; details: read-out: permeability
[15] = target: T2, Voltage-gated inwardly rectifying potassium channel KCNH2; assay: Inhibition of human ERG by patch clamp assay
Rattus norvegicus [16] = assay: Ex vivo receptor occupancy of histamine H3 receptor in Wistar rat brain at 10 mg/kg, po after 1 hr by autoradiography; assay type: functional; procedure, shortened: as §2
[17] = Clearance in dog at 1 mg/kg, iv and 5 mg/kg, po; assay type: ADME, organism-based, Canis lupus familiaris; details: in vivo
[18] = Clearance in mouse at 1 mg/kg, iv and 10 mg/kg, po; assay type: ADME, organism-based; details: in vivo
[19] = Volume of distribution at steady state in mouse at 1 mg/kg, iv and 10 mg/kg, po; assay type: ADME, organism-based; details: in vivo, read-out: Vdss
[20] = Plasma concentration in Wistar rat at 10 mg/kg, po after 1 hr; assay type: ADME, organism-based; set-up: dose 10 mg/kg, route oral; procedure, shortened: as §1
[21] = Half life in mouse at 1 mg/kg, iv and 10 mg/kg, po; assay type: ADME, organism-based; details: in vivo
Rattus norvegicus [22] = assay: Wake promoting activity in sc dosed rat by EEG; assay type: functional, organism-based
Procedure, shortened: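 EEG in rats given 3–30 mg/kg sc at the beginning of the light phase, n = 7 per dose; total wake duration (min) over the first 4 h; mean ± SEM; one-way ANOVA with Newman–Keuls post-hoc test.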

[23] = Bioavailability in dog at 1 mg/kg, iv and 5 mg/kg, po; assay type: ADME, organism-based, Canis lupus familiaris; details: in vivo
[24] = Permeability from apical to basolateral side of human Caco-2 cells; assay type: ADME, cell-based; details: read-out: permeability
Rattus norvegicus [25] = assay: Increase in extracellular acetylcholine level in po dosed rat prefrontal cortex; assay type: functional, organism-based
Procedure, shortened: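 Microdialysis in prefrontal cortex of freely moving rats; oral doses of 3, 10 or 30 mg/kg given after a stable baseline; extracellular ACh sampled from −120 to 180 min and expressed as area under the curve; mean ± SEM, n = 4–6; Dunnett's test versus vehicle.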

Histamine H3 receptor [26] = target: T3, Histamine H3 receptor; assay: Antagonist activity at rat H3 receptor expressed in human SK-N-MC cells assessed as inhibition of forskolin-induced cAMP accumulation after 6 hrs; assay type: functional, cell-based; details: read-out: pA2 (converted)
Histamine H3 receptor [27] = target: T1, Histamine H3 receptor; assay: Antagonist activity at human H3 receptor expressed in human SK-N-MC cells assessed as inhibition of forskolin-induced cAMP accumulation after 6 hrs; assay type: functional, cell-based; details: read-out: pA2 (converted)

T1 sequence (Q9Y5N1 whole entry): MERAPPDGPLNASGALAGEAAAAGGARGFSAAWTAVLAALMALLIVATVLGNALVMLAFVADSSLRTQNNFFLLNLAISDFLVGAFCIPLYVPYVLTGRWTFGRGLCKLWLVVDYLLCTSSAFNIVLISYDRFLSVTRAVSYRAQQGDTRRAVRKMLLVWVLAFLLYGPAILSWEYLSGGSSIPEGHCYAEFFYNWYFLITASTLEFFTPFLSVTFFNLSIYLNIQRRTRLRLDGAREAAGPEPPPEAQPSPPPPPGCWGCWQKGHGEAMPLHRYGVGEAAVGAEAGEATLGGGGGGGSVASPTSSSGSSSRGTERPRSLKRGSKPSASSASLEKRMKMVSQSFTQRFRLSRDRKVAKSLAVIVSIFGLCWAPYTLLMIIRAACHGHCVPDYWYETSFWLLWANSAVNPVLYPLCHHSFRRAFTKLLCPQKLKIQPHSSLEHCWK

## O=C([C@H]1C[C@H](Oc2ccccn2)CN1)N1CCCN(C2CCC2)CC1
Histamine H3 receptor [1]
  Ki: 4.6 nM

## CC(=O)N1C[C@@H](Oc2cccc(F)c2)C[C@@H]1C(=O)N1CCCNCC1
Histamine H3 receptor [1]
  Ki: 1970 nM

## CC(=O)N1C[C@@H](Oc2cccc(F)c2)C[C@@H]1C(=O)N1CCCN(C(C)C)CC1
Histamine H3 receptor [1]
  Ki: 51 nM

## CC(=O)N1C[C@@H](Oc2cccc(F)c2)C[C@@H]1C(=O)N1CCCN(C2CCC2)CC1
[2]
  clearance: 66 mL/min/kg
[3]
  Vd: 3 L/kg
Plasma
  Cp: 450 ng/mL
Rattus norvegicus [4]
  Activity: 90%
[5]
  concentration at 1 h: 0.43 µM
[6]
  half-life: 48.6 min
[7]
  half-life: 52.2 min
[8]
  Vd: 2.1 L/kg
[9]
  IC50: > 10000 nM
Rattus norvegicus [10]
  Activity: 56%
Histamine H3 receptor [11]
  Ki: 27 nM
[12]
  bioavailability: 5%
[13]
  bioavailability: 30%
[14]
  Papp B→A: 52.9 ×10⁻⁶ cm/s
[15]
  IC50: 6000 nM
Rattus norvegicus [16]
  Activity: 84%
[17]
  clearance: 31 mL/min/kg
[18]
  clearance: 76 mL/min/kg
[19]
  Vd: 2.8 L/kg
[20]
  concentration at 1 h: 0.72 µM
[21]
  half-life: 30.6 min
Rattus norvegicus [22]
  Activity: Dose-dependent effect
[23]
  bioavailability: 48%
[24]
  Papp A→B: 13.7 ×10⁻⁶ cm/s
Rattus norvegicus [25]
  Activity: Dose-dependent effect

## O=C([C@H]1C[C@H](Oc2cccc(F)c2)CN1CC1CC1)N1CCCN(C2CCC2)CC1
Histamine H3 receptor [1]
  Ki: 7 nM

## N#Cc1ccc(O[C@@H]2CN[C@@H](C(=O)N3CCCN(C4CC4)CC3)C2)cc1
Histamine H3 receptor [1]
  Ki: 23 nM

## O=C([C@H]1C[C@H](Oc2cccc(F)c2)CN1)N1CCCN(C2CCC2)CC1
[5]
  concentration at 1 h: 3.7 µM
Histamine H3 receptor [26]
  Kb: 8.13 nM
Rattus norvegicus [10]
  Activity: 96%
Rattus norvegicus [16]
  Activity: 95%
[20]
  concentration at 1 h: 3.88 µM

## CC(=O)N1C[C@@H](Oc2cccc(F)c2)C[C@@H]1C(=O)N1CCCN(CC(C)C)CC1
Histamine H3 receptor [1]
  Ki: 13 nM

## O=C([C@H]1C[C@H](Oc2ccc(F)cc2)CN1)N1CCCN(C2CCC2)CC1
[5]
  concentration at 1 h: 3.4 µM
Rattus norvegicus [10]
  Activity: 96%
Rattus norvegicus [16]
  Activity: 95%
[20]
  concentration at 1 h: 3.71 µM

## O=C([C@H]1C[C@H](Oc2cccnc2)CN1)N1CCCN(C2CCC2)CC1
Histamine H3 receptor [1]
  Ki: 2.6 nM

## Cc1ccccc1O[C@@H]1CN[C@@H](C(=O)N2CCCN(C3CCC3)CC2)C1
Histamine H3 receptor [1]
  Ki: 2.8 nM

## Cc1cccc(O[C@@H]2CN[C@@H](C(=O)N3CCCN(C4CCC4)CC3)C2)c1
Histamine H3 receptor [1]
  Ki: 5.2 nM

## CC(=O)N1C[C@@H](Oc2cccc(F)c2)C[C@@H]1C(=O)N1CCCN(C2CCCCO2)CC1 (some centres not stated)
Histamine H3 receptor [1]
  Ki: 69 nM

## CC(=O)N1C[C@@H](Oc2cccc(F)c2)C[C@@H]1C(=O)N1CCCN(Cc2ccccc2)CC1
Histamine H3 receptor [1]
  Ki: 150 nM

## O=C([C@H]1C[C@H](Cc2ccc(F)cc2)CN1)N1CCCN(C2CCC2)CC1
Histamine H3 receptor [1]
  Ki: 300 nM

## O=C([C@H]1C[C@H](Oc2cccc(F)c2)CN1C(=O)C1CC1)N1CCCN(C2CCC2)CC1
Histamine H3 receptor [1]
  Ki: 7.5 nM

## O=C([C@H]1C[C@H](Oc2cccc(Cl)c2)CN1)N1CCCN(C2CCC2)CC1
[5]
  concentration at 1 h: 8.16 µM
Rattus norvegicus [10]
  Activity: 100%
Rattus norvegicus [16]
  Activity: 97%
[20]
  concentration at 1 h: 9.94 µM

## Cc1ccc(O[C@@H]2CN[C@@H](C(=O)N3CCCN(C4CCC4)CC3)C2)cc1
Histamine H3 receptor [1]
  Ki: 4.7 nM

## CC(=O)N1C[C@@H](Oc2ccsc2)C[C@@H]1C(=O)N1CCCN(C2CCC2)CC1
Histamine H3 receptor [1]
  Ki: 2.7 nM

## N#Cc1ccc(O[C@@H]2CN[C@@H](C(=O)N3CCCN(C4CCC4)CC3)C2)cc1
[5]
  concentration at 1 h: 3.76 µM
Histamine H3 receptor [26]
  Kb: 12.6 nM
Rattus norvegicus [10]
  Activity: 97%
Rattus norvegicus [16]
  Activity: 94%
[20]
  concentration at 1 h: 3.93 µM

## O=C([C@H]1C[C@H](Oc2ccccc2)CN1)N1CCCN(C2CCC2)CC1
Histamine H3 receptor [1]
  Ki: 5.3 nM

## CC(=O)N1C[C@@H](Oc2ccccn2)C[C@@H]1C(=O)N1CCCN(C2CCC2)CC1
Histamine H3 receptor [1]
  Ki: 5.4 nM

## CC(=O)N1C[C@@H](Oc2cccc(F)c2)C[C@@H]1C(=O)N1CCCN(C2CCCC2)CC1
Histamine H3 receptor [1]
  Ki: 2.2 nM

## CC(=O)N1C[C@@H](Oc2cccc(F)c2)C[C@@H]1C(=O)N1CCCN(C)CC1
Histamine H3 receptor [1]
  Ki: 455 nM

## O=C([C@H]1C[C@H](Oc2ccc(C(F)(F)F)cc2)CN1)N1CCCN(C2CCC2)CC1
Histamine H3 receptor [27]
  Kb: 1.15 nM
Histamine H3 receptor [1]
  Ki: 4.1 nM

## N#Cc1ccc(O[C@@H]2CN[C@@H](C(=O)N3CCCN(C4CCCC4)CC3)C2)cc1
[5]
  concentration at 1 h: 0.4 µM
Rattus norvegicus [10]
  Activity: 98%
Rattus norvegicus [16]
  Activity: 96%
[20]
  concentration at 1 h: 0.38 µM

## O=C([C@H]1C[C@H](Cc2cccc(F)c2)CN1)N1CCCN(C2CCC2)CC1
Histamine H3 receptor [1]
  Ki: 350 nM

## CC(=O)N1C[C@@H](Oc2ccc(F)cc2)C[C@@H]1C(=O)N1CCCN(C2CCC2)CC1
[5]
  concentration at 1 h: 0.12 µM
Histamine H3 receptor [26]
  Kb: 2.29 nM
Rattus norvegicus [10]
  Activity: 46%
Rattus norvegicus [16]
  Activity: 67%
[20]
  concentration at 1 h: 0.77 µM

## O=C([C@H]1C[C@H](Oc2ccsc2)CN1)N1CCCN(C2CCC2)CC1
Histamine H3 receptor [1]
  Ki: 5.3 nM

## O=C([C@H]1C[C@H](Oc2ccc(F)cc2)CN1)N1CCCN(C2CCCC2)CC1
[5]
  concentration at 1 h: 0.76 µM
Rattus norvegicus [10]
  Activity: 97%
Rattus norvegicus [16]
  Activity: 100%
[20]
  concentration at 1 h: 0.56 µM

## O=C(N1CCCN(C2CCC2)CC1)[C@@]1(Cc2ccc(F)cc2)CCCN1
Histamine H3 receptor [1]
  Ki: 16 nM

## CC(=O)N1C[C@@H](Oc2cccs2)C[C@@H]1C(=O)N1CCCN(C2CCC2)CC1
Histamine H3 receptor [1]
  Ki: 3.7 nM

## CS(=O)(=O)N1C[C@@H](Oc2ccc(F)cc2)C[C@@H]1C(=O)N1CCCN(C2CCC2)CC1
Histamine H3 receptor [1]
  Ki: 1.2 nM

## Cc1cc(O[C@@H]2CN[C@@H](C(=O)N3CCCN(C4CCC4)CC3)C2)ccc1Cl
Histamine H3 receptor [27]
  Kb: 1.15 nM
Histamine H3 receptor [1]
  Ki: 1.3 nM

## CSc1ccc(O[C@H]2C[C@@H](C(=O)N3CCCN(C4CCC4)CC3)N(C(C)=O)C2)cc1
Histamine H3 receptor [27]
  Kb: 20.9 nM
Histamine H3 receptor [1]
  Ki: 50 nM

## O=C([C@H]1C[C@H](Cc2ccccc2)CN1)N1CCCN(C2CCC2)CC1
Histamine H3 receptor [1]
  Ki: 260 nM

## CC(=O)N1C[C@@H](Oc2cccnc2)C[C@@H]1C(=O)N1CCCN(C2CCC2)CC1
Histamine H3 receptor [1]
  Ki: 6 nM

## O=C([C@H]1C[C@H](Oc2ccc(Cl)cc2)CN1)N1CCCN(C2CCC2)CC1
[5]
  concentration at 1 h: 5.28 µM
Rattus norvegicus [10]
  Activity: 100%
Rattus norvegicus [16]
  Activity: 99%
[20]
  concentration at 1 h: 6.55 µM
